Data as given in ChEMBL document CHEMBL1146121 (J Med Chem, 2006).

Columns and labels:
[1] = target: T1, 1-deoxy-D-xylulose 5-phosphate reductoisomerase (Escherichia coli K-12, UniProt P45568); experiment: Inhibition of recombinant Escherichia coli DXR
T1 sequence (P45568 whole entry): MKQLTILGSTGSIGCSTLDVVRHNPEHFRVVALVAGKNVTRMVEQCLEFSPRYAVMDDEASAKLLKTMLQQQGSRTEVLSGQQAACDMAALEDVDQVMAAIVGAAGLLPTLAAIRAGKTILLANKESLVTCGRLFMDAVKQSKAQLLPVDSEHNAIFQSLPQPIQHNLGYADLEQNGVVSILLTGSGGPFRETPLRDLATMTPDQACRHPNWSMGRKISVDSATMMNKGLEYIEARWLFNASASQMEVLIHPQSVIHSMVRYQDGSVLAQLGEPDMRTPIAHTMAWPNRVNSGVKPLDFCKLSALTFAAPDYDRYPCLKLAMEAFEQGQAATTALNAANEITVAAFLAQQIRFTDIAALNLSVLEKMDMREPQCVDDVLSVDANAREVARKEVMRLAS
How it was run: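 Enzyme activity measured as conversion of DOXP to MEP, read out via the NADPH dependence of the reductoisomerase reaction.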

Plasmodium falciparum [2] = experiment: Inhibition of Plasmodium falciparum 3D7; format: functional, organism-based
How it was run: (§1)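 Intraerythrocytic parasites cultured with the test agent in a semiautomated microdilution format. Growth was followed by incorporation of tritium-labelled hypoxanthine.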

Plasmodium falciparum [3] = experiment: Inhibition of Plasmodium falciparum Dd2; format: functional, organism-based; how it was run: as §1

Row | SMILES | IC50 [1] [nM] | IC50 (Plasmodium falciparum [2]) [nM] | IC50 (Plasmodium falciparum [3]) [nM]
1 | CC(=O)N(O)C[C@@H]1C[C@H]1P(=O)(O)O | 50 | 320 | 480
2 | O=CN(O)C[C@@H]1C[C@H]1P(=O)(O)O | 313 | 2100 | 2000
3 | CC(=O)N(O)CC1CC1P(=O)(O)O (centres undefined) | 160 | – | –
4 | CCC(=O)N(O)C[C@@H]1C[C@H]1P(=O)(O)O | > 3000 | – | –
5 | CC(=O)N(O)CC1CC1(c1ccccc1)P(=O)(O)O (centres undefined) | > 30000 | – | –
6 | O=CN(O)CCCP(=O)(O)O [FOSMIDOMYCIN] | – | 400 | 480
7 | CC(=O)N(O)CCCP(=O)(O)O [FR-900098] | 58 | 240 | 280
